Results from PubChem BioAssay.
Where “and” joins values, the source holds several entries; their conditions need not be identical. Identical values can stand only once. Calls of active or inactive are those of the source. Unless noted, no stated cut-off is given here; in the data, active means inhibition above about 30%; inactive means the rest.

Assays:
[1] = reduced viability of SK-BR-3 breast cancer cells – cell-based, 24 h, human, pilot screen (AID 572;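 active means viability at or below 10% of carrier control in both of two separate runs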;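 further: compound exposure lasted between 18 and 24 h rather than exactly 24 h; 100% = carrier-treated control wells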); settings: SK-BR-3 viability, CellTiter-Glo luminescence, at 10 µM, stronger effect = lower value
[2] = HUVEC growth inhibition – cell-based, human, primary screen (AID 575;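 active means viability at or below 30% in both replicate assays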;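 further: 100% = median of untreated cell wells with 0.1% DMSO on each plate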); settings: HUVEC proliferation, CellTiter-Glo luminescence, 72 h; at 10 µM; stronger effect = lower value
Summary of the method: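 System: primary human umbilical vein endothelial cells; Quantity: 1250 endothelial cells in each well; Buffer or medium: supplemented EBM, 2% fetal bovine serum; Doses: one dose, 10 µM final, 0.1% DMSO; Incubation: 72 h compound incubation; Technique: ATP-based CellTiter-Glo luminescent read; Evaluation: percent of median DMSO-control luminescence; Controls: vehicle and MePR control wells.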

[3] = H69AR cell proliferation blockers – human, duplicate replicates, primary screen (AID 580;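 active means viability at or under a set limit in both replicates, limit being median viability minus 3 SD, cut at about 48% in these data, passing the limit was not always enough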;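 further: 100% = mean luminescence of untreated wells and 0% = no signal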); settings: H69AR lung tumor cells viability, ATP luminescence, 72 h; at 10 µM; stronger effect = lower value
[4] = MRP1 drug-resistance reversers in H69AR cells – cell-based, doxorubicin co-treatment, pilot screen (AID 601;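 active means viability loss from added drug above about 55%, and viability with drug at most 40%, in both replicates, limit read from the data, passing the limit was not always enough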); settings: CellTiter-Glo, 72 h, at 10 µM; for differential viability (reversal): stronger effect = higher value
[5] = yeast transport mutant growth inhibition pilot in 384-well plates, post-Golgi transport modulator project (AID 636; in the data active means inhibition above about 31%); settings: absorbance 615 nm, about 18 h, stronger effect = higher value
[6] = growth suppression of yeast trafficking mutant, preliminary HTS, modulators of trafficking downstream of Golgi apparatus project, 1536-format plate, OD 615 nm (AID 637); settings: yeast transport mutant growth, absorbance 615 nm, 18 h; stronger effect = higher value
[7] = H69AR cells + 2 uM doxorubicin, measured here: viability with 2 uM doxorubicin, stronger effect = lower value
[8] = H69AR cells, compound alone cytotoxicity

Structure (SMILES) | viability [1] | viability [2] | viability [3] | differential viability (reversal) ([4]; H69AR cells + 2 uM doxorubicin) | viability [4, 7] | viability [4, 8] | inhibition [5] | inhibition [6]
CCOC(=O)C1CCN(C(C)=C2C(=O)c3ccccc3C2=O)CC1 | 98% (inactive) | 110% (inactive) | 105% (inactive) | 10.4% (inactive) | 94.6% | 105% | -4.66% (inactive) | 7.26% (inactive)
CN(C)CCOC(=O)C(c1ccccc1)C1(O)CCCC1 (stereo not given) | 127% (inactive) | 92.9% (inactive) | 102% (inactive) | 4.65% (inactive) | 97% | 102% | -1.43% (inactive) | 2.33% (inactive)
Cc1cc(Cl)ccc1OCC(=O)Nn1c(C)ccc1C | 68% (inactive) | 101% (inactive) | 94% (inactive) | 11.1% (inactive) | 82.9% | 94% | -1.37% (inactive) | -4.68% (inactive)
COc1ccc(N2C(=O)C(Cl)=C(N3CCCC3)C2=O)cc1 | 97% (inactive) | 86.1% (inactive) | 94.7% (inactive) | 9.9% (inactive) | 84.8% | 94.7% | -6.08% (inactive) | -6.18% (inactive)
CS(=O)(=O)N(CC(=O)Nc1ccc2c(c1)OCO2)Cc1ccc(Cl)cc1 | 70% (inactive) | 88.5% (inactive) | 95% (inactive) | -7.89% (inactive) | 103% | 95% | -6.58% (inactive) | 2.73% (inactive)
COc1ccc(-c2noc(CCN3C(=O)c4ccccc4C3=O)n2)cc1OC | 140% (inactive) | 105% (inactive) | 93.9% (inactive) | 17.8% (inactive) | 76.1% | 93.9% | -4.03% (inactive) | -1.15% (inactive)
COc1cccc(-c2nnn(CC(=O)O)n2)c1 | 149% (inactive) | 100% (inactive) | 91% (inactive) | 1.7% (inactive) | 89.3% | 91% | -1.43% (inactive) | 1.97% (inactive)
COc1ccc(NC(=O)Nc2ccccc2C)c(OC)c1 | 93% (inactive) | 95.1% (inactive) | 89% (inactive) | 20.8% (inactive) | 68.2% | 89% | -4.8% (inactive) | -1.09% (inactive)
CCCCn1nnnc1NCc1cccs1 | 98% (inactive) | 97% (inactive) | 99.2% (inactive) | 14.4% (inactive) | 84.8% | 99.2% | -6.49% (inactive) | -0.33% (inactive)
CCC(C(=O)NC(C)CCc1ccco1)n1nc(C)n2c(cc3occc32)c1=O (stereo not given) | 129% (inactive) | 103% (inactive) | 83.5% (inactive) | -16.1% (inactive) | 99.7% | 83.5% | -6.3% (inactive) | -1.64% (inactive)
CCCCOc1cc(C(=O)NCCN(CC)CC)c2ccccc2n1 | 99% (inactive) and 112% (inactive) | 53.4% (inactive) and 59.6% (inactive) | 89.5% (inactive) and 84.4% (inactive) | 8.11% (inactive) and 17.8% (inactive) | 81.4% and 66.6% | 89.5% and 84.4% | -2.86% (inactive) and -0.26% (inactive) | 0.33% (inactive) and 6.5% (inactive)
CC(=O)OCC(=O)[C@@]1(O)CC[C@H]2[C@@H]3CCC4=CC(=O)C=C[C@]4(C)[C@H]3[C@@H](O)C[C@@]21C | 82% (inactive) | 91.5% (inactive) | 91.1% (inactive) | -7.15% (inactive) | 98.2% | 91.1% | 1.56% (inactive) | -1.83% (inactive)
COc1ccc(OC)c(-c2cc(C(=O)NCc3cccs3)no2)c1 | 101% (inactive) | 76.2% (inactive) | 94.4% (inactive) | 7.29% (inactive) | 87.1% | 94.4% | -2.6% (inactive) | -5.74% (inactive)
O=S(=O)(NCc1cn2ccccc2n1)c1cc(F)ccc1F | 107% (inactive) | 89.9% (inactive) | 96.6% (inactive) | 9.41% (inactive) | 87.2% | 96.6% | -5.68% (inactive) | -6.36% (inactive)
CCN(C(=O)c1cccs1)c1nnc(-c2ccncc2)s1 | 105% (inactive) | 120% (inactive) | 92.5% (inactive) | 7.03% (inactive) | 85.5% | 92.5% | -3.33% (inactive) | 2.91% (inactive)
CC1(C)CC(=O)CC(=Nc2ccc(C(=O)O)cc2)C1 | 92% (inactive) | 97.3% (inactive) | 87.7% (inactive) | -4.41% (inactive) | 92.1% | 87.7% | -3.64% (inactive) | -0.16% (inactive)
Cc1cc(S(=O)(=O)N2CCN(c3ccccc3C)CC2)ccc1F | 89% (inactive) | 90.1% (inactive) | 79.5% (inactive) | -0.315% (inactive) | 79.8% | 79.5% | -0.78% (inactive) | 4.59% (inactive)
COCCn1nnnc1C(c1ccccc1OC)N1CCc2ccccc2C1 (stereo not given) | 119% (inactive) | 103% (inactive) | 82.1% (inactive) | -6.74% (inactive) | 88.8% | 82.1% | -8.24% (inactive) | -6.36% (inactive)

Structure (SMILES) | viability [1] | viability [2] | viability [3] | differential viability (reversal) ([4]; H69AR cells + 2 uM doxorubicin) | viability [4, 7] | viability [4, 8] | inhibition [5] | inhibition [6]
O=C(O)c1cc2cc(F)ccc2[nH]1 | 110% (inactive) | 78.4% (inactive) | 94.5% (inactive) | -17.1% (inactive) | 112% | 94.5% | -1.82% (inactive) | -4.67% (inactive)
OC[C@H]1O[C@@H](n2cnc3c(Nc4ccccc4)ncnc32)[C@H](O)[C@@H]1O | 95% (inactive) | 71.9% (inactive) | 84.4% (inactive) | 2.24% (inactive) | 82.1% | 84.4% | -2.34% (inactive) | 1.17% (inactive)
COc1ccc(OC)c(NC(=O)CSc2nnc(-c3ccco3)n2-c2ccccc2)c1 | 59% (inactive) | 83% (inactive) | 90.4% (inactive) | 5.04% (inactive) | 85.4% | 90.4% | -6.3% (inactive) | 3.45% (inactive)
C=CCn1c(=O)c2ccccc2n2c(SC(C)C(=O)Nc3nc(-c4ccccc4)cs3)nnc12 (stereo not given) | 66% (inactive) | 65.7% (inactive) | 79.6% (inactive) | -2.34% (inactive) | 81.9% | 79.6% | 2.6% (inactive) | 5.41% (inactive)
COc1cc(-c2nc(S(=O)(=O)c3ccc(C)cc3)c(N(C)C)o2)cc(OC)c1OC | 71% (inactive) | 93.2% (inactive) | 87.9% (inactive) | 1.51% (inactive) | 86.3% | 87.9% | -8.4% (inactive) | -1.09% (inactive)
CCOC(=O)Cc1nnc(Nc2cccc(O)c2)c2ccccc12 | 98% (inactive) | 95.4% (inactive) | 106% (inactive) | 20.6% (inactive) | 85.8% | 106% | -3.65% (inactive) | 0% (inactive)
CC(C)(Oc1ccc(CCNC(=O)c2ccc(Cl)cc2)cc1)C(=O)O | 95% (inactive) | 83.1% (inactive) | 105% (inactive) | 8.17% (inactive) | 96.8% | 105% | -4.29% (inactive) | -0.67% (inactive)
N#CC1=C(N)N2C(=C(C#N)C13CCCCC3)SC1CCCCC12O (stereo not given) | 72% (inactive) | 88.2% (inactive) | 76.1% (inactive) | 6.71% (inactive) | 69.4% | 76.1% | -3.01% (inactive) | 8.91% (inactive)
O=C1CCC(C(=O)N(Cc2ccco2)C2(C(=O)NC3CCCC3)CCCCC2)N1 (stereo not given) | 94% (inactive) | 106% (inactive) | 87.7% (inactive) | -8.42% (inactive) | 96.1% | 87.7% | -7.81% (inactive) | -1.09% (inactive)
CC1CNCCN1S(=O)(=O)c1cccc2cnccc12 (stereo not given) | 100% (inactive) | 84.4% (inactive) | 102% (inactive) | 5.87% (inactive) | 96.2% | 102% | 1.3% (inactive) | -1.83% (inactive)
O=C(O)C1CCCCC1C(=O)Nc1ccccn1 (stereo not given) | 115% (inactive) | 93.9% (inactive) | 108% (inactive) | 8.84% (inactive) | 99.4% | 108% | -4.52% (inactive) | -4.73% (inactive)
COC(=O)c1sccc1NC(=O)c1ccco1 | 109% (inactive) | 92.3% (inactive) | 96.3% (inactive) | -5.95% (inactive) | 102% | 96.3% | -6.71% (inactive) | 7.27% (inactive)
Cc1nc2ccc(S(=O)(=O)NCC(=O)N3CCCCC3)cc2s1 | 116% (inactive) | 100% (inactive) | 87.4% (inactive) | 2.37% (inactive) | 85% | 87.4% | -2.99% (inactive) | 0.16% (inactive)
COc1ccccc1-n1cnc2cc(NS(=O)(=O)c3ccccc3)ccc21 | 62% (inactive) | 101% (inactive) | 87.1% (inactive) | -0.69% (inactive) | 87.8% | 87.1% | -3.15% (inactive) | -6.55% (inactive)
O=C(NC1CCCCCC1)c1cc(S(=O)(=O)N2CCC3(CC2)OCCO3)ccc1F | 106% (inactive) | 98.2% (inactive) | 88.3% (inactive) | -4.04% (inactive) | 92.4% | 88.3% | 0.27% (inactive) | 3.27% (inactive)
Cc1c(C(=O)NCc2ccoc2)oc2ccc3c(c12)C(=O)CC(C)(C)O3 | 129% (inactive) | 75.1% (inactive) | 76.2% (inactive) | -2.74% (inactive) | 78.9% | 76.2% | -0.52% (inactive) | 3.77% (inactive)
Clc1ccc2c(c1)[C@H]1OCC[C@H]1[C@@H](c1ccco1)N2 | 104% (inactive) | 89.6% (inactive) | 86% (inactive) | 0.43% (inactive) | 85.6% | 86% | -0.13% (inactive) | -5.83% (inactive)
